ChEMBL document CHEMBL3352602, “One-pot synthesis and antiproliferative activity of novel 2,4-diaminopyrimidine derivatives bearing piperidine and piperazine moieties” (Eur J Med Chem, 2014)

Each compound was assayed on HepG2 (assay: Cytotoxicity against human HepG2 cells after 48 hrs by MTT assay). Details: HepG2, 48 h.
Type: functional, cell-based
In short: (§1)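 MTT assay on cells grown in DMEM with 10% FBS and split at 70-80% confluence by trypsinization. Seeded 1×10^4 cells/well, attached 24 h at 37 °C. Compounds came from 10 mM DMSO stocks diluted in medium to a concentration series, with 0.1% DMSO as negative control. Cells were exposed for 48 h at 37 °C, then given MTT for 4 h. Formazan was dissolved in DMSO and read at 570 nm. IC50 was fitted from % inhibition versus control, mean of three independent experiments.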
`COc1ccc(CCNc2nccc(NC3CCN(S(C)(=O)=O)CC3)n2)cc1` gave an IC50 of 20 µM. `COc1ccc(Nc2nc(NC3CCN(S(C)(=O)=O)CC3)ncc2Cl)cc1` was tested, and the IC50 was > 200 µM. With `CS(=O)(=O)N1CCC(Nc2ccnc(Nc3ccc(Cl)cc3)n2)CC1` the IC50 was 92.6 µM. With `COc1ccc(CNc2nccc(NC3CCN(S(C)(=O)=O)CC3)n2)cc1` the IC50 was 20.2 µM. For `CS(=O)(=O)N1CCC(Nc2ncc(Cl)c(Nc3ccccc3)n2)CC1`, the IC50 was > 200 µM. Work on `COc1cccc(Nc2ccnc(NC3CCN(S(C)(=O)=O)CC3)n2)c1` yielded an IC50 of 86.6 µM. In the case of `COc1ccc(CCNc2nc(NC3CCN(S(C)(=O)=O)CC3)ncc2Cl)cc1`, the IC50 is reported as > 200 µM. Work on `CS(=O)(=O)N1CCC(Nc2nccc(NCc3ccccc3)n2)CC1` yielded an IC50 of 149 µM. For `CS(=O)(=O)N1CCC(Nc2ncc(Cl)c(NCCc3ccc(Cl)cc3)n2)CC1`, the IC50 was > 200 µM. With `COc1ccc(CNc2nc(NC3CCN(S(C)(=O)=O)CC3)ncc2Cl)cc1` the IC50 was > 200 µM. `COc1cccc(Nc2nccc(NC3CCN(S(C)(=O)=O)CC3)n2)c1` was tested, and the IC50 was 67.9 µM. `CS(=O)(=O)N1CCC(Nc2ncc(Cl)c(NCCc3ccccc3)n2)CC1` was tested, and the IC50 was 123 µM.

These compounds were tested on A549 (assay: Cytotoxicity against human A549 cells after 48 hrs by MTT assay). Details: A549, 48 h.
Type: functional, cell-based
In short: as §1
In the case of `COc1ccc(CCNc2nccc(NC3CCN(S(C)(=O)=O)CC3)n2)cc1`, the IC50 is reported as 21.4 µM. In the case of `COc1ccc(Nc2nc(NC3CCN(S(C)(=O)=O)CC3)ncc2Cl)cc1`, the IC50 is reported as > 200 µM. In the case of `CS(=O)(=O)N1CCC(Nc2ccnc(Nc3ccc(Cl)cc3)n2)CC1`, the IC50 is reported as > 200 µM. `COc1ccc(CNc2nccc(NC3CCN(S(C)(=O)=O)CC3)n2)cc1` was tested, and the IC50 was 12.8 µM. With `CS(=O)(=O)N1CCC(Nc2ncc(Cl)c(Nc3ccccc3)n2)CC1` the IC50 was > 200 µM. `COc1cccc(Nc2ccnc(NC3CCN(S(C)(=O)=O)CC3)n2)c1` was tested, and the IC50 was > 200 µM. For `COc1ccc(CCNc2nc(NC3CCN(S(C)(=O)=O)CC3)ncc2Cl)cc1`, the IC50 was > 200 µM. With `CS(=O)(=O)N1CCC(Nc2nccc(NCc3ccccc3)n2)CC1` the IC50 was 42.5 µM. `CS(=O)(=O)N1CCC(Nc2ncc(Cl)c(NCCc3ccc(Cl)cc3)n2)CC1` was tested, and the IC50 was > 200 µM. Compound `COc1ccc(CNc2nc(NC3CCN(S(C)(=O)=O)CC3)ncc2Cl)cc1` has an IC50 of 60.9 µM. `COc1cccc(Nc2nccc(NC3CCN(S(C)(=O)=O)CC3)n2)c1` was tested, and the IC50 was > 200 µM. With `CS(=O)(=O)N1CCC(Nc2ncc(Cl)c(NCCc3ccccc3)n2)CC1` the IC50 was > 200 µM.

The compounds below were run on MDA-MB-231 (assay: Cytotoxicity against human MDA-MB-231 cells after 48 hrs by MTT assay). Details: MDA-MB-231, 48 h.
Type: functional, cell-based
In short: as §1
`COc1ccc(CCNc2nccc(NC3CCN(S(C)(=O)=O)CC3)n2)cc1` was tested, and the IC50 was 15.8 µM. With `COc1ccc(Nc2nc(NC3CCN(S(C)(=O)=O)CC3)ncc2Cl)cc1` the IC50 was > 200 µM. `CS(=O)(=O)N1CCC(Nc2ccnc(Nc3ccc(Cl)cc3)n2)CC1` gave an IC50 of 102 µM. Compound `COc1ccc(CNc2nccc(NC3CCN(S(C)(=O)=O)CC3)n2)cc1` has an IC50 of 7.46 µM. For `CS(=O)(=O)N1CCC(Nc2ncc(Cl)c(Nc3ccccc3)n2)CC1`, the IC50 was > 200 µM. For `COc1cccc(Nc2ccnc(NC3CCN(S(C)(=O)=O)CC3)n2)c1`, the IC50 was 29.4 µM. In the case of `COc1ccc(CCNc2nc(NC3CCN(S(C)(=O)=O)CC3)ncc2Cl)cc1`, the IC50 is reported as > 200 µM. For `CS(=O)(=O)N1CCC(Nc2nccc(NCc3ccccc3)n2)CC1`, the IC50 was 60.8 µM. `O=c1[nH]cc(F)c(=O)[nH]1` [FLUOROURACIL] gave an IC50 of 24.6 µM. `CS(=O)(=O)N1CCC(Nc2ncc(Cl)c(NCCc3ccc(Cl)cc3)n2)CC1` was tested, and the IC50 was > 200 µM. Work on `COc1ccc(CNc2nc(NC3CCN(S(C)(=O)=O)CC3)ncc2Cl)cc1` yielded an IC50 of 34.1 µM. Compound `COc1cccc(Nc2nccc(NC3CCN(S(C)(=O)=O)CC3)n2)c1` has an IC50 of 109 µM. With `CS(=O)(=O)N1CCC(Nc2ncc(Cl)c(NCCc3ccccc3)n2)CC1` the IC50 was > 200 µM.

What follows are compounds tested on MCF7 (assay: Cytotoxicity against human MCF7 cells after 48 hrs by MTT assay). Details: MCF7, 48 h.
Type: functional, cell-based
In short: as §1
`COc1ccc(CCNc2nccc(NC3CCN(S(C)(=O)=O)CC3)n2)cc1` gave an IC50 of 32.8 µM. `COc1ccc(Nc2nc(NC3CCN(S(C)(=O)=O)CC3)ncc2Cl)cc1` was tested, and the IC50 was > 200 µM. For `CS(=O)(=O)N1CCC(Nc2ccnc(Nc3ccc(Cl)cc3)n2)CC1`, the IC50 was > 200 µM. `COc1ccc(CNc2nccc(NC3CCN(S(C)(=O)=O)CC3)n2)cc1` showed an IC50 of 16.2 µM. With `CS(=O)(=O)N1CCC(Nc2ncc(Cl)c(Nc3ccccc3)n2)CC1` the IC50 was > 200 µM. In the case of `COc1cccc(Nc2ccnc(NC3CCN(S(C)(=O)=O)CC3)n2)c1`, the IC50 is reported as 77.8 µM. With `COc1ccc(CCNc2nc(NC3CCN(S(C)(=O)=O)CC3)ncc2Cl)cc1` the IC50 was > 200 µM. `CS(=O)(=O)N1CCC(Nc2nccc(NCc3ccccc3)n2)CC1` gave an IC50 of 98.5 µM. Compound `O=c1[nH]cc(F)c(=O)[nH]1` [FLUOROURACIL] has an IC50 of 39.9 µM. `CS(=O)(=O)N1CCC(Nc2ncc(Cl)c(NCCc3ccc(Cl)cc3)n2)CC1` was tested, and the IC50 was > 200 µM. `COc1ccc(CNc2nc(NC3CCN(S(C)(=O)=O)CC3)ncc2Cl)cc1` showed an IC50 of 64.8 µM. With `COc1cccc(Nc2nccc(NC3CCN(S(C)(=O)=O)CC3)n2)c1` the IC50 was 72.1 µM. In the case of `CS(=O)(=O)N1CCC(Nc2ncc(Cl)c(NCCc3ccccc3)n2)CC1`, the IC50 is reported as > 200 µM.

What follows are compounds tested on MDA-MB-231 (assay: Induction of cell cycle arrest in human MDA-MB-231 cells assessed as accumulation at subG1 phase at 20 uM after 48 hrs by propidium iodide staining based FACS analysis (reference value: 1.69%)). Details: not given.
Type: functional
Work on `COc1ccc(CNc2nccc(NC3CCN(S(C)(=O)=O)CC3)n2)cc1` yielded an Activity of 1.09%.

These compounds were tested on MDA-MB-231 (assay: Induction of cell cycle arrest in human MDA-MB-231 cells assessed as accumulation at subG1 phase at 40 uM after 48 hrs by propidium iodide staining based FACS analysis (reference value: 1.69%)). Details: not given.
Type: functional
Work on `COc1ccc(CNc2nccc(NC3CCN(S(C)(=O)=O)CC3)n2)cc1` yielded an Activity of 1.03%.

These compounds were tested on MDA-MB-231 (assay: Induction of cell cycle arrest in human MDA-MB-231 cells assessed as accumulation at subG1 phase at 80 uM after 48 hrs by propidium iodide staining based FACS analysis (reference value: 1.69%)). Details: not given.
Type: functional
For `COc1ccc(CNc2nccc(NC3CCN(S(C)(=O)=O)CC3)n2)cc1`, the Activity was 1.26%.

Each compound was assayed on MDA-MB-231 (assay: Induction of cell cycle arrest in human MDA-MB-231 cells assessed as accumulation at G0/G1 phase at 20 uM after 48 hrs by propidium iodide staining based FACS analysis (reference value: 37.97%)). Details: not given.
Type: functional
`COc1ccc(CNc2nccc(NC3CCN(S(C)(=O)=O)CC3)n2)cc1` gave an Activity of 33.09%.

Each compound was assayed on MDA-MB-231 (assay: Induction of cell cycle arrest in human MDA-MB-231 cells assessed as accumulation at G0/G1 phase at 40 uM after 48 hrs by propidium iodide staining based FACS analysis (reference value: 37.97%)). Details: not given.
Type: functional
With `COc1ccc(CNc2nccc(NC3CCN(S(C)(=O)=O)CC3)n2)cc1` the Activity was 32.55%.

Each compound was assayed on MDA-MB-231 (assay: Induction of cell cycle arrest in human MDA-MB-231 cells assessed as accumulation at G0/G1 phase at 80 uM after 48 hrs by propidium iodide staining based FACS analysis (reference value: 37.97%)). Details: not given.
Type: functional
`COc1ccc(CNc2nccc(NC3CCN(S(C)(=O)=O)CC3)n2)cc1` showed an Activity of 31.01%.

These compounds were tested on MDA-MB-231 (assay: Induction of cell cycle arrest in human MDA-MB-231 cells assessed as accumulation at S phase at 20 uM after 48 hrs by propidium iodide staining based FACS analysis (reference value: 42.22%)). Details: not given.
Type: functional
For `COc1ccc(CNc2nccc(NC3CCN(S(C)(=O)=O)CC3)n2)cc1`, the Activity was 32.03%.

The compounds below were run on MDA-MB-231 (assay: Induction of cell cycle arrest in human MDA-MB-231 cells assessed as accumulation at S phase at 40 uM after 48 hrs by propidium iodide staining based FACS analysis (reference value: 42.22%)). Details: not given.
Type: functional
`COc1ccc(CNc2nccc(NC3CCN(S(C)(=O)=O)CC3)n2)cc1` was tested, and the Activity was 29.91%.

Each compound was assayed on MDA-MB-231 (assay: Induction of cell cycle arrest in human MDA-MB-231 cells assessed as accumulation at S phase at 80 uM after 48 hrs by propidium iodide staining based FACS analysis (reference value: 42.22%)). Details: not given.
Type: functional
With `COc1ccc(CNc2nccc(NC3CCN(S(C)(=O)=O)CC3)n2)cc1` the Activity was 26.78%.

The compounds below were run on MDA-MB-231 (assay: Induction of cell cycle arrest in human MDA-MB-231 cells assessed as accumulation at G2/M phase at 20 uM after 48 hrs by propidium iodide staining based FACS analysis (reference value: 18.12%)). Details: not given.
Type: functional
`COc1ccc(CNc2nccc(NC3CCN(S(C)(=O)=O)CC3)n2)cc1` was tested, and the Activity was 33.79%.

What follows are compounds tested on MDA-MB-231 (assay: Induction of cell cycle arrest in human MDA-MB-231 cells assessed as accumulation at G2/M phase at 40 uM after 48 hrs by propidium iodide staining based FACS analysis (reference value: 18.12%)). Details: not given.
Type: functional
For `COc1ccc(CNc2nccc(NC3CCN(S(C)(=O)=O)CC3)n2)cc1`, the Activity was 36.51%.

These compounds were tested on MDA-MB-231 (assay: Induction of cell cycle arrest in human MDA-MB-231 cells assessed as accumulation at G2/M phase at 80 uM after 48 hrs by propidium iodide staining based FACS analysis (reference value: 18.12%)). Details: not given.
Type: functional
With `COc1ccc(CNc2nccc(NC3CCN(S(C)(=O)=O)CC3)n2)cc1` the Activity was 40.95%.

These compounds were tested on MDA-MB-231 (assay: Induction of cell cycle arrest in human MDA-MB-231 cells assessed as accumulation at G2/M phase after 48 hrs by propidium iodide staining based FACS analysis (reference value: 18.12%)). Details: not given.
Type: functional
For `COc1ccc(CNc2nccc(NC3CCN(S(C)(=O)=O)CC3)n2)cc1`, the Activity was “Dose-dependent effect”.

Each compound was assayed on MDA-MB-231 (assay: Cytotoxicity against human MDA-MB-231 cells after 48 hrs by MTT assay relative to fluorouracil). Details: not given.
Type: functional
In the case of `COc1ccc(CNc2nccc(NC3CCN(S(C)(=O)=O)CC3)n2)cc1`, the “Ratio IC50” value is reported as 2.

The compounds below were run on A549 (assay: Cytotoxicity against human A549 cells after 48 hrs by MTT assay relative to fluorouracil). Details: not given.
Type: functional
For `COc1ccc(CNc2nccc(NC3CCN(S(C)(=O)=O)CC3)n2)cc1`, the “Ratio IC50” value was 2.
